This is an account of results in ChEMBL document CHEMBL2311419, “Discovery of coumarin-dihydropyridine hybrids as bone anabolic agents” (J Med Chem, 2013).

Test [1] relates to Calvarial osteoblast. The test is described as follows: Induction of mineralization in mouse calvarial osteoblasts assessed as increase of mineralized nodules formation at 100 pM after 21 days by alizarin red-S staining based spectrophotometric analysis. Type of test: functional.
Test [2] deals with Calvarial osteoblast. Briefly: Induction of mineralization in mouse calvarial osteoblasts assessed as increase of mineralized nodules formation measuring concentration required for maximum activity after 21 days by alizarin red-S staining based spectrophotometric analysis. Type of test: functional.
For test [3], the system named is Calvarial osteoblast. Briefly: Induction of proliferation of mouse calvarial osteoblasts at 1 pM to 1 uM after 48 hrs. The format is functional, cell-based.
Test [4] is filed under the species Mus musculus. Briefly: Stimulation of alkaline phosphatase activity in mouse calvarial osteoblasts assessed as concentration required for maximum activity after 48 hrs by spectrophotometric analysis. The method in brief:
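Calvarial osteoblasts were exposed to compounds over 1 pM to 1 µM. ALP activity was read spectrophotometrically as optical density at 405 nm. Results were expressed as % ALP activity, with EC50 and Emax derived from the concentration series.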

Test [5] deals with Mus musculus. The test is described as follows: Induction of new bone formation in ovariectomized BALB/c mouse model assessed as increase in bone formation rate at 10 mg/kg/day, po qd for 8 weeks by bone histomorphometry analysis (Rvb =0.10 um'3/um'2/day). The format is functional.
Test [6] has as its system Mus musculus. The test is described as follows: Induction of new bone formation in ovariectomized BALB/c mouse model assessed as increase in bone formation rate at 5 mg/kg/day, po qd for 8 weeks by bone histomorphometry analysis (Rvb =0.10 um'3/um'2/day). The format is functional.
The test system of test [7] is Mus musculus. Briefly: Inhibition of osteoclastogenesis in ovariectomized BALB/c mouse model assessed as increase in OPG/RANKL ratio at 5 to 10 mg/kg/day, po qd for 8 weeks by qPCR analysis. The format is functional, organism-based.
Test [8] has as its system Mus musculus. Briefly: Inhibition of osteoclastogenesis in ovariectomized BALB/c mouse model assessed as suppression of TRAP gene expression at 1 mg/kg/day, po qd for 8 weeks by qPCR analysis. Type of test: functional, organism-based. In general terms: In qPCR the cycle at which signal appears reflects the starting amount.
Test [9] relates to Mus musculus. Briefly: Induction of osteoblast differentiation in ovariectomized BALB/c mouse model assessed as upregulation of BMP2 mRNA expression po administered qd for 8 weeks by qPCR analysis. Type of test: functional, organism-based.
The test system of test [10] is Mus musculus. Briefly: Inhibition of bone turnover in ovariectomized BALB/c mouse model assessed as reduction in ovariectomy-induced serum CTx levels at 1 mg/kg/day, po qd for 8 weeks by ELISA. Type of test: functional, organism-based. (In general: An ELISA detects its analyte on a solid surface through an enzyme-linked reagent.)
For test [11], the system named is Mus musculus. Briefly: Inhibition of bone turnover in ovariectomized BALB/c mouse model assessed as reduction in ovariectomy-induced serum osteocalcin levels at 1 to 5 mg/kg/day, po qd for 8 weeks by ELISA relative to control. Type of test: functional, organism-based.
The subject of test [12] is Mus musculus. Briefly: Antiosteoporotic activity in ovariectomized BALB/c mouse model assessed as restoration of ovariectomy-induced increase in structural model index at 1 mg/kg/day, po qd for 8 weeks. Type of test: functional, organism-based.
Test [13] has as its system Mus musculus. The test is described as follows: Antiosteoporotic activity in ovariectomized BALB/c mouse model assessed as restoration of ovariectomy-induced reduction in trabecular number at 1 mg/kg/day, po qd for 8 weeks (reference value: 0.12+/-0.02 /mm). Type of test: functional, Trabecula.
Test [14] concerns Mus musculus. The test is described as follows: Antiosteoporotic activity in ovariectomized BALB/c mouse model assessed as restoration of ovariectomy-induced increase in trabecular separation at 1 mg/kg/day, po qd for 8 weeks (reference value: 0.99+/-0.08mm). Type of test: functional, Trabecula.
In test [15] the test system is Mus musculus. Briefly: Antiosteoporotic activity in ovariectomized BALB/c mouse model assessed as restoration of ovariectomy-induced deterioration of trabecular microarchitecture at 1 to 10 mg/kg/day, po qd for 8 weeks. The format is functional, organism-based. The settings on record: Trabecula.
The test system of test [16] is Calvarial osteoblast. Briefly: Induction of osteoblastogenesis in mouse calvarial osteoblasts assessed as increase in expression of COL1 gene at 100 pM by qPCR analysis relative to control. Type of test: functional, cell-based.
Test [17] relates to Calvarial osteoblast. The test is described as follows: Induction of osteoblastogenesis in mouse calvarial osteoblasts assessed as increase in expression of osteocalcin gene at 100 pM by qPCR analysis relative to control. The format is functional, cell-based.
The subject of test [18] is Calvarial osteoblast. Briefly: Induction of osteoblastogenesis in mouse calvarial osteoblasts assessed as increase in expression of BMP2 gene at 100 pM by qPCR analysis relative to control. The format is functional, cell-based.
The subject of test [19] is Calvarial osteoblast. Briefly: Induction of osteoblastogenesis in mouse calvarial osteoblasts assessed as increase in expression of COL1 gene at 100 pM to 10 nM by qPCR analysis relative to control. Type of test: functional.
Test [20] concerns Calvarial osteoblast. Briefly: Induction of osteoblastogenesis in mouse calvarial osteoblasts assessed as increase in expression of ALP gene at 100 pM to 10 nM by qPCR analysis relative to control. Type of test: functional.
Test [21] deals with Calvarial osteoblast. The test is described as follows: Induction of osteoblastogenesis in mouse calvarial osteoblasts assessed as increase in expression of BMP2 gene at 100 pM to 10 nM by qPCR analysis relative to control. Type of test: functional.
The test system of test [22] is Calvarial osteoblast. Briefly: Induction of osteoblastogenesis in mouse calvarial osteoblasts assessed as increase in expression of RUNX2 gene at 100 pM to 10 nM by qPCR analysis relative to control. The format is functional.

Activity calls are given as the source filed them. The calls are words filed in the database; no cut-off is given here.

Turning to `CCOC(=O)C1=C(C)NC2=C(C(=O)CCC2)C1c1cc(C(C)CC)c2oc(=O)c(C(=O)OC)cc2c1` (configuration not stated), the Activity in [1] was 65%; in test [5], 0.31 um3/um2/day; in test [6], 0.33 um3/um2/day; in test [9], “Dose-dependent effect”; in test [13] it was 0.4 /millimeter; in [14] it was 0.66 mm. Moreover, the “Concentration for maximum mineralization” value in [2] is on record as 100 pM. Also, the outcome in [3], in test [12], in [15], in [16], in test [17] and in test [18] was Active. Moreover, the Concentration giving maximum ALP activity in test [4] was 100 pM. The inhibition result in test [7], in [8], in test [10] and in [11] was “Active” throughout. The “fold change (FC)” value in test [19], in [20], in test [21] and in [22] was 1.5 in each case.
